# In the library only some 1.3% were active in any assay of this set; here they are far more common.
# CendR NRP1 mod – modulators of CendR peptide binding to NRP-1, primary screen, biochemical, fluorescence polarization, uHTS | hit rate 0.85% among 360,000 | AID 602438, 2012 | FAM-RPARPAR peptide binding to NRP-1 | Neuropilin-1 (Homo sapiens), O14786 | inhibition, % at 25 µM;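 active = inhibition or corrected inhibition above about 18%, plus a signal ratio from 0.5 to 1.5, limit read from the data, passing the limit was not always enough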
# aDG glyco up – activators of alpha-DG glycosylation, primary screen, uHTS, Pro5-aDG cells, AlphaScreen; AID 624168, 2012; activation, % at 10 µM; hit rate 0.22% among 360,000; alpha-DG glycosylation AlphaScreen (IIH6); 0% Pro5, 100% B10-LARGE cell signal;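 active = activation of at least 8% versus controls, or a plate z-score of at least 8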;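 also: Pro5 are CHO cells carrying HIG-tagged alpha-DG that lacks glycosylation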
# Tn6 DDE FP – inhibitors of Tn6 peptide binding to fibrin DD(E), primary screen, biochemical, fluorescence polarization, human fibrin, Tn6 probe. Fibrinogen beta chain (Homo sapiens), P02675. Fibrin DD(E) TRITC-Tn6 fluorescence polarization displacement. inhibition, % at 8.3 µM. hit rate 0.21% among 370,000. AID 720509, 2013;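 active = inhibition above a per-campaign cutoff: mean of compounds within control limits plus 3 SD, cut at about 15% in these data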;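 also: 0% = median of all compound wells on the plate and 100% = blocking peptide control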
# Target sequence (P02675 whole entry, looked up): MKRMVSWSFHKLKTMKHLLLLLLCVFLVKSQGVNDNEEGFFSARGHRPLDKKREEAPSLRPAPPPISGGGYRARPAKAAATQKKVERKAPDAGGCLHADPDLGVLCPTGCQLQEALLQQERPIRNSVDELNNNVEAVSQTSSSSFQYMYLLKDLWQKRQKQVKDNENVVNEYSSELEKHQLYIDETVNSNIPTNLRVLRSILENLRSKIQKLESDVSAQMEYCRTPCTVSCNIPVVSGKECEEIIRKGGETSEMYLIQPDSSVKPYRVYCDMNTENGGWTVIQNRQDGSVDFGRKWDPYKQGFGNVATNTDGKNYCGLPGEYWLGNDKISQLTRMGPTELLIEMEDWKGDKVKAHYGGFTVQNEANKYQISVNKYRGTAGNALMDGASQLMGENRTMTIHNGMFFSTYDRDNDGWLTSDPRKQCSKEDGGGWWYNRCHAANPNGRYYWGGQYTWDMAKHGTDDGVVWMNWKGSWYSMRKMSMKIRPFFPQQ
# DDE Tn7 FP inh – inhibitors of Tn7 peptide binding to fibrin DD(E), primary screen, biochemical, fluorescence polarization, human fibrin, Tn7 probe; Fibrinogen beta chain (Homo sapiens), P02675; FP displacement of FITC-Tn7 peptide from fibrin DD(E); 0% = median of compound wells per plate; inhibition, % at 8.3 µM; hit rate 0.13% among 370,000; AID 720508, 2013;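 active = inhibition above the mean of compounds falling within the control limits plus 3 SD of them, cut at about 14% in these data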;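 also: 0% = plate median of compound wells and 100% = 10 µM Aha-Tn7 peptide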
#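 Also added: labelled Tn7 tracer, 0.1 µM; Assay system: human fibrin DD(E) protein; Amount: 2 µM fibrin DD(E); Schedule: 10 min compound pre-incubation, 3 h probe incubation at room temperature; Repeats: one replicate per compound; Read-out basis: percent inhibition; Measured by: fluorescence polarization of the labelled Tn7 tracer.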
# * hit, by the source's call; / = no result given.
SMILES,CendR NRP1 mod,aDG glyco up,Tn6 DDE FP,DDE Tn7 FP inh
NCCCC[C@H]1CN=C(N)N1CCc1cccc2ccccc12,9,0,-2,-1
CC1CCN(C(=O)c2nc[nH]c2C(=O)N2CCC(C)CC2)CC1,36*,0,9,-2
CN(c1ccccc1)S(=O)(=O)c1cccc(C(=O)NCc2ccccc2)c1,2,0,-1,5
Nc1ccc(C(=O)Nc2ccc(Nc3ccncc3)cc2)c([N+](=O)[O-])c1,27*,0,-6,0
COC(=O)c1c(C(=O)OC)c(-c2ccc(Cl)c(Cl)c2)n2c1CCC2,23*,0,/,/
O=C1CC(c2ccco2)CC2=C1C=Nc1ccccc1N2 (configuration not stated),-5,0,1,2
CCC(C)(C(=O)NC1CCCC1)N(Cc1cccs1)C(=O)Cc1cccs1 (configuration not stated),19,0,6,-2
O=C(C=Cc1ccccc1)c1ccc([N+](=O)[O-])cc1,18*,0,-9,2
O=C(O)c1[nH]c(-c2ccccc2)c2c1C(=O)N(C1CC1)C2=O,16,0,-6,-2
Cc1cc2nc(-c3ccc(SCC(=O)Nc4ccc(S(=O)(=O)NC5CC5)cc4)nc3)[nH]c2cc1C,-42,0,29*,-6
O=C(N/N=C/c1ccc([N+](=O)[O-])s1)c1ccccc1,-27,9.5*,-8,0
COCCC(=O)N1CCC(Oc2ccc(C(=O)NCCn3cccn3)cc2)CC1,36*,0,-7,-4
Cn1cc(-c2coc3c(C(=O)NCc4cccc(Cl)c4)cccc23)cn1,-11,1,-17,2
NC(Cc1ccc(Cl)cc1)c1csc(Nc2ccc(S(N)(=O)=O)cc2)n1 (configuration not stated),-7,0,-10,1
COC(=O)c1ccccc1-c1ccc(/C=N/NC(=O)c2cc3ccccc3o2)o1,6,0,-2,-1
Cn1c(=O)[nH]c(=O)c2c1nc(N1CCOCC1)n2CCCSc1ncccn1,22*,0,-2,-1
COc1n[nH]c2nncnc12,28*,0,6,-9
O=C1C(C2=C(O)c3ccccc3C2=O)=Nc2ccccc21,39*,0,6,6
O=C(CNC(=O)c1ccc(Br)cc1)NCC(=O)OCC(=O)c1ccc(F)cc1,26*,0,-7,-2
CC1=C(C(=O)OCc2ccccc2)C(c2ccc([N+](=O)[O-])cc2)NC(=O)N1CCCC(=O)O (configuration not stated),33*,0,-2,-3
Cc1noc(C)c1NC(=O)Nc1ccc2c(c1)C(=O)N([C@H](C)CO)C[C@H](C)[C@@H](CN(C)C(=O)NC(C)C)O2,27*,0,-2,2
CCCS(=O)(=O)NC(=O)C1(C)CCN(C(=O)c2ccc(OC)cc2OC)C1 (configuration not stated),-6,0,-10,0
COc1ccc(CCn2cnn3c(=O)c4ccccc4nc3c2=O)cc1OC,/,/,1,-2
O=C(/C=C/c1ccccc1Cl)Nc1cccnc1,-3,0,-1,2
CC(C)C[C@@H](CCCc1ccccc1)CCC(=O)N(c1ccccc1)c1ccccc1,/,/,0,1
SMILES,CendR NRP1 mod,aDG glyco up,Tn6 DDE FP,DDE Tn7 FP inh
C#Cc1cccc(N2C(=O)C3C4C=CC(C3C2=O)C2C(=O)N(c3cccc(C#C)c3)C(=O)C42)c1 (configuration not stated),25*,0,2,1
COc1ccc(/C=C2\CC3(OC(=O)c4cccc(F)c4)CCCN2C3)cc1 (configuration not stated),/,/,-1,-1
Cc1cc(C(=O)NC(C)C2CCCO2)cs1 (configuration not stated),44*,0,/,/
C[C@@H]1CN([C@@H](C)CO)C(=O)CCCn2cc(nn2)CO[C@H]1CN(C)C(=O)Nc1ccc(F)cc1,/,/,3,0
C[C@@H]1OC(C2CCCCC2)N(C)[C@H]2C[C@H]3c4cc(-c5ccc6c(c5)OCO6)ccc4CCN3C[C@@H]12 (some centres not stated),/,/,3,-4
CCOC(=O)C1=CCN(S(=O)(=O)c2ccc(Br)cc2)C1c1ccc(Br)cc1 (configuration not stated),/,/,-1,0
O=C(c1ccccc1)C1CC1c1ccccc1 (configuration not stated),38*,0,6,-7
C[C@@H]1CN([C@@H](C)CN(C)C)C(=O)c2cc(NC(=O)Nc3ccccc3)ccc2O[C@@H](C)CCCCO[C@H]1CN(C)S(=O)(=O)c1ccc(F)cc1,/,/,-4,-3
O=C(/C=C/[C@H]1O[C@@H](n2cnc3c(NC(=O)c4ccccc4)ncnc32)[C@H](O)[C@@H]1O)NCc1cccs1,18*,0,-7,-4
COCCC(=O)N1CCC(Oc2ccc(C(=O)NCCSC)cc2)CC1,5,0,3,-8
O=C(Nc1ccc(Cl)cc1C(=O)c1ccccn1)c1ccccc1,3,0,3,-1
Cc1ccc(CNC(=O)CS(=O)(=O)CC(=O)O)cc1,21*,0,3,-3
COC(=O)CCCC1=CC2=CC(=O)C(C)(OC(=O)c3cccs3)C(=O)C2=CN1Cc1ccco1 (configuration not stated),14,0,1,-5
Cc1cccc(CSc2nnc(-c3cnccn3)n2C)c1,38*,0,-6,-3
COc1ccccc1N1CCN(C(=O)C2c3ccccc3Oc3ccccc32)CC1,25*,0,-11,-5
CC(=O)Nc1ccc(Oc2cc(C#N)c(C#N)cc2N2CCOCC2)cc1,41*,0,2,-10
N#CC1CCN(c2nc(-c3ccc(Br)cc3)cs2)CC1,/,/,-2,2
CCOC(=O)c1nn(-c2ccccc2)c(C#N)c1N,39*,0,6,-6
CS(=O)(=O)N(CC(=O)N1CCN(c2cccc(Cl)c2)CC1)C1CCCCC1,19*,0,5,5
Cn1c(SCC(=O)Nc2ccc(F)cc2)nc2c(c1=O)SCC2,24*,0,-8,-4
Cc1ccc(C(=O)OCCn2cc(C#N)c(=O)[nH]c2=O)cc1,27*,0,4,-6
O=C(CCn1nnc2ccccc21)N1CCN(c2cccc(C(F)(F)F)c2)CC1,/,/,0,1
CN(C)c1ccc(/C=C/c2ccc3ccccc3[n+]2C)cc1,-43,4,14,-3
Cc1ncc([N+](=O)[O-])n1CCOC(=O)NC(NCc1ccccc1Cl)C(Cl)(Cl)Cl (configuration not stated),38*,0,-2,-2

# Bioassay records: PubChem, several laboratories
